Assays:
[1] = system: Rattus norvegicus; assay: Minimum effective agonist dose administered subcutaneously; type: functional; details: sc, read-out: MED
Procedure, shortened: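 Male Wistar rats (200-220 g) were given the test drug alone sc in water (1.0 mL/kg), with vehicle reinjected at 30 min. Rectal temperature change from basal was measured 60 min after the first injection. MED for hypothermia was set against vehicle by ANOVA with Dunnett's test, P < 0.05.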

[2] = system: Rattus norvegicus; assay: Minimum effective antagonist dose administered subcutaneously; type: functional; details: sc, read-out: MED
Procedure, shortened: (§1)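 Male Wistar rats (200-220 g) had rectal temperature taken, then received the test drug sc in distilled water (1.0 mL/kg). After 30 min they got 8-OH-DPAT 0.16 mg/kg sc, and temperature was remeasured 30 min later. Change from basal was scored.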

[3] = organism: Rattus norvegicus; assay: Maximum agonist effect (% effect) expressed relative to 8-hydroxy-DPAT (100%); type: functional
Procedure, shortened: (§2)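 In the rat rectal-temperature model (sc dosing, 8-OH-DPAT 0.16 mg/kg sc for antagonism), the maximal percentage of induced hypothermia (agonist) and of block of 8-OH-DPAT hypothermia (antagonist) was recorded. Each value is given with the dose at which it was reached.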

[4] = target: 5-hydroxytryptamine receptor 1B (Rattus norvegicus, UniProt P28564); assay: Binding affinity at 5-hydroxytryptamine 1B receptor
Procedure, shortened: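 Rat frontal cortex membranes (1/40 wt/vol) were homogenized in 50 mM Tris pH 7.7 with pargyline, 4 mM CaCl2 and 0.1% ascorbic acid, then preincubated for 30 min at 37 °C. Labelled with 2.0 nM [3H]-5-HT, with 100 nM 8-OH-DPAT and 100 nM mesulergine masking 5-HT1A/5-HT2A sites; 5-CT defined nonspecific binding.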

[5] = Ratio of MED (agonist) to that of MED (antagonist) values.; type: functional
Procedure, shortened: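 The MED for inducing hypothermia alone was divided by the MED for blocking 8-OH-DPAT (0.16 mg/kg sc) hypothermia. Both MEDs came from sc dosing in male Wistar rats and were tested against vehicle by ANOVA with Dunnett's test, P < 0.05.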

[6] = target: D(2) dopamine receptor (Rattus norvegicus) (UniProt P61169); assay: Inhibitory activity against methyl-phenidate-induced gnawing at dopamine D2 receptor in rat
Procedure, shortened: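 Male Wistar rats (200-220 g) received the test drug sc in water (1.0 mL/kg), then methylphenidate 40.0 mg/kg ip 30 min later. Observation began 30 min after that. Gnawing bouts were counted in 10 s per minute (maximum 10) by a blinded observer.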

[7] = organism: Rattus norvegicus; assay: Maximum antagonist effect (% effect) expressed relative to 8-hydroxy-DPAT (100%); type: functional; procedure, shortened: as §2
[8] = target: T1, 5-hydroxytryptamine receptor 1A (Rattus norvegicus, UniProt P19327); assay: Binding affinity at 5-hydroxytryptamine 1A receptor
T1 sequence (P19327 whole entry): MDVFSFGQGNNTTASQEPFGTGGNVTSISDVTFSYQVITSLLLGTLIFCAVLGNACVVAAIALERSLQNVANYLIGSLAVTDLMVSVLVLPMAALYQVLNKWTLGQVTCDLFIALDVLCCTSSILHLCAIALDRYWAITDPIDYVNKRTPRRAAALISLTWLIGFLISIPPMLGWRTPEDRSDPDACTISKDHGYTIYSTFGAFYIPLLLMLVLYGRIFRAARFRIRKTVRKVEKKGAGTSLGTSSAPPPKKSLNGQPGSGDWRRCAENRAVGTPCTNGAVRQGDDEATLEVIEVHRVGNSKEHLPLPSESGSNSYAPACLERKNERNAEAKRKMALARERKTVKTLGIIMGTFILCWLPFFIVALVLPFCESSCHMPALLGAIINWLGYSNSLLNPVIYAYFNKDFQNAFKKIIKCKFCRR
Procedure, shortened: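 Rat hippocampal membranes (1/100 wt/vol) in 50 mM Tris pH 7.7 with 4 mM CaCl2, 0.1% ascorbic acid and pargyline. Membranes were spun at 25000g, preincubated 30 min at 37 °C and respun, then incubated with 0.4 nM [3H]-8-OH-DPAT for 30 min at 25 °C. 5-HT defined nonspecific binding, and samples were filtered on PEI-soaked GF/B. IC50 came from regression; pKi = −log[IC50/(1+[L]/Kd)].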

[9] = system: Rattus norvegicus; assay: Compound after subcutaneous administration was evaluated for antagonist activity against hypothermia induced by 8-hydroxy -DPAT in rat; type: functional; details: sc, read-out: ID50 (the source's name); procedure, shortened: as §1
[10] = target: D(2) dopamine receptor (Rattus norvegicus, UniProt P61169); assay: In vitro binding affinity towards dopamine D2 receptor in rat striatum was determined using [3H]-spiperone as radioligand; type: tissue-based
Procedure, shortened: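 Rat striatal membranes (1/300 wt/vol), no preincubation, in 50 mM Tris pH 7.4 with CaCl2, ascorbic acid, 5 mM KCl, 1 mM MgCl2 and 120 mM NaCl. Ligand 0.2 nM [3H]spiperone, with 100 nM ketanserin masking 5-HT2A sites; raclopride defined nonspecific binding. Incubation 30 min at 37 °C, then filtration. pKi derived from regression-based IC50.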

[11] = target: Serotonin 1a (5-HT1a) receptor/Adrenergic receptor alpha-1 (Rattus norvegicus) (UniProt P15823+P23944+P43140+P19327); assay: Ki ratio measured as the Ki values of alpha-1 adrenergic receptor to that of 5-hydroxytryptamine 1A receptor; type: protein assay
[12] = target: T2, Adrenergic receptor alpha-1 (Rattus norvegicus, UniProt P15823+P23944+P43140); assay: In vitro binding affinity towards Alpha-1 adrenergic receptor in rat cortex was determined using [3H]prazosin as radioligand
T2 sequence (P15823 whole entry): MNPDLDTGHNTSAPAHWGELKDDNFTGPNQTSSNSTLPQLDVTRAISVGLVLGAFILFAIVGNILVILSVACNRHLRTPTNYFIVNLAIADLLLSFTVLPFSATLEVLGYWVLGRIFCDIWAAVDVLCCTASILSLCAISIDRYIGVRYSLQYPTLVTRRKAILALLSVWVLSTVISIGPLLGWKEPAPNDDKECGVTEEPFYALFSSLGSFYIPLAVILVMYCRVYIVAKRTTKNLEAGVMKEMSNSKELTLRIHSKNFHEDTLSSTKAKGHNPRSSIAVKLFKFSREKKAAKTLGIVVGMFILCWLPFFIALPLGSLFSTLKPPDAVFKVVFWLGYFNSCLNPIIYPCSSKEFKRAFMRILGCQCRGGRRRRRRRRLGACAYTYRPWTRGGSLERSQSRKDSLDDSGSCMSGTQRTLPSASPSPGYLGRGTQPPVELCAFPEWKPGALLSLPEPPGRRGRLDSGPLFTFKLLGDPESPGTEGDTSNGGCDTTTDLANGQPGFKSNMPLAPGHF
T2 sequence (P23944 whole entry): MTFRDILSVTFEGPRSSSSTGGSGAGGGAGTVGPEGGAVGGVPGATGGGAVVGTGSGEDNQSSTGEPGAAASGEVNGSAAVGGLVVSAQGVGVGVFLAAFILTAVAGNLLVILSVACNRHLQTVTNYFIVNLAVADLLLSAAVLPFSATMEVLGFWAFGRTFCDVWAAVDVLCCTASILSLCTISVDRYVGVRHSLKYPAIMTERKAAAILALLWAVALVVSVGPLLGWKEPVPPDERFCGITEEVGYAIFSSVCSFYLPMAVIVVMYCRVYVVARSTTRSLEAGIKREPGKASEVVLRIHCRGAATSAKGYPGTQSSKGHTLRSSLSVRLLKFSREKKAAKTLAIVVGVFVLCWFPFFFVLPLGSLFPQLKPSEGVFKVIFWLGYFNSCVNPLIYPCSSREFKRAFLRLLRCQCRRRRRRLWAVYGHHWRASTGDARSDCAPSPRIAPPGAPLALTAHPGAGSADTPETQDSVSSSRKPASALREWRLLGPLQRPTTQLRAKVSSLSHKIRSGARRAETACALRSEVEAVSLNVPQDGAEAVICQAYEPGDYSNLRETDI
T2 sequence (P43140 whole entry): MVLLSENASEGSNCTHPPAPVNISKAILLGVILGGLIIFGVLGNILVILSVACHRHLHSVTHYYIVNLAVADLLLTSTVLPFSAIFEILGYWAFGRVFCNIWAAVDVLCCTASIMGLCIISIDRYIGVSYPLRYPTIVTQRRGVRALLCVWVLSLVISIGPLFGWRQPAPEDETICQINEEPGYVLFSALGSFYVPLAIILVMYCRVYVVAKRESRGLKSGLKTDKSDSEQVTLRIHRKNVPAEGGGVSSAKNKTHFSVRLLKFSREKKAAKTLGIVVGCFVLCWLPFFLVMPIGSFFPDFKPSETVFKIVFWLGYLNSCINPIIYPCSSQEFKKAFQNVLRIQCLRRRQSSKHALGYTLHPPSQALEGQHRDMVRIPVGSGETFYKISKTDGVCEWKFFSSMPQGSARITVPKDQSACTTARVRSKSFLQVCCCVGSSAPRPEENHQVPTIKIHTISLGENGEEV
Procedure, shortened: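 Rat frontal cortex membranes (1/80 wt/vol), no preincubation, in 50 mM Tris pH 7.6 with 4 mM CaCl2 and 0.1% ascorbic acid. Ligand 0.2 nM [3H]prazosin, with phentolamine for nonspecific binding. Incubation 60 min at 25 °C, then filtration. IC50 obtained by regression and converted to pKi with radioligand Kd from saturation experiments.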

[13] = target: D(2) dopamine receptor (Rattus norvegicus) (UniProt P61169)

Sequence of 5-hydroxytryptamine receptor 1B (P28564 whole entry): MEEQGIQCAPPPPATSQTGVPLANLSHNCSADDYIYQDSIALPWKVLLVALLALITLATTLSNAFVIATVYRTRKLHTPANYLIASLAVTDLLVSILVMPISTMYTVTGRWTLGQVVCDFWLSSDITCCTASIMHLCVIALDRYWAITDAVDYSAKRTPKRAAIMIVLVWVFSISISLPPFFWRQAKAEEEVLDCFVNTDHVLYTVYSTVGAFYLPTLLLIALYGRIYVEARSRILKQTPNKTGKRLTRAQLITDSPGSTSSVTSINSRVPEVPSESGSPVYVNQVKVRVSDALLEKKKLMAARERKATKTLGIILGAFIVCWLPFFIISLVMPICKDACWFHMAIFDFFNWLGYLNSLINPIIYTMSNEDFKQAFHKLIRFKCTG
Sequence of D(2) dopamine receptor (Rattus norvegicus) (P61169 whole entry): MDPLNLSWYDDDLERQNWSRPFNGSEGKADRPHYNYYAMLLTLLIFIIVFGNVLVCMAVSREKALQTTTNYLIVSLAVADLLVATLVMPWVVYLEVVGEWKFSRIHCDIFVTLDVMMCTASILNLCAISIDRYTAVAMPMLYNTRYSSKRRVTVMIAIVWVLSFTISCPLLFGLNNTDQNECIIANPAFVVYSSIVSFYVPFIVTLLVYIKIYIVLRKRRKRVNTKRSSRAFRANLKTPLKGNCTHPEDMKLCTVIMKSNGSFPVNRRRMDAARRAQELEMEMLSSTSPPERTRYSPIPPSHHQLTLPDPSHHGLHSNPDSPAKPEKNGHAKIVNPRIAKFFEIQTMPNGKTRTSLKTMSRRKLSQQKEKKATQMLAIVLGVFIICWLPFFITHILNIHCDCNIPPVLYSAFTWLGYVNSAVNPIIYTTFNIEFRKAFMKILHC
Sequence of D(2) dopamine receptor (P61169 whole entry): as above

Q: With `Clc1cccc2c1CC2CN1CCN(c2cccc3c2OCCO3)CC1` (stereo unspecified) as the compound, how does the minimal effective dose [1] read?
A: 40 mg/kg

Q: What about the minimal effective dose [2] of the same compound?
A: 0.63 mg/kg

Q: And the Max effect [3]?
A: 0%

Q: What about the Ki [4] of the same compound?
A: 550 nM

Q: What about the Ratio [5] of the same compound?
A: 63.5

Q: And the ID50 [6]?
A: > 40 mg/kg

Q: What about the Max effect [7] of the same compound?
A: 100%

Q: And the Ki [8]?
A: 3.98 nM

Q: What about the ED50 [9] of the same compound?
A: 0.8 mg/kg

Q: With `Clc1cccc2c1CC2CCN1CCN(c2cccc3c2OCCO3)CC1` (stereo unspecified) as the compound, how does the minimal effective dose [1] read?
A: 40 mg/kg

Q: And the Ki [10]?
A: 60.3 nM

Q: And the Ki ratio [11]?
A: 28.8

Q: And the “Log Ki” value [12]?
A: -7.19

Q: And the ID50 [13]?
A: > 40 mg/kg

Q: And the minimal effective dose [2]?
A: 1.25 mg/kg

Q: What about the Max effect [3] of the same compound?
A: 52%

Q: What about the Ki [4] of the same compound?
A: 708 nM

Q: What about the Ratio [5] of the same compound?
A: 32

Q: And the Max effect [7]?
A: 96%

Q: And the Ki [8]?
A: 2.24 nM

Q: And the ED50 [9]?
A: 1.13 mg/kg
